Results reported in ChEMBL document CHEMBL1811853, “Design and evaluation of 3-aminopyrazolopyridinone kinase inhibitors inspired by the natural product indirubin” (Bioorg Med Chem, 2011).

What was measured:
[1] = biological target: MAP kinase-activated protein kinase 2 (Homo sapiens, UniProt P49137); assay: Inhibition of MAPKAPK2 at 30 uM by microfluidic mobility shift assay
Method in brief: (§1)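 Single-concentration screen, singlicate, 30 uM final (diluted from 1 mM DMSO solutions), fluorescently tagged peptide substrate appropriate to each kinase, ATP at apparent Km for each protein. Phosphorylated and unphosphorylated peptides separated electrophoretically; conversion is the phosphorylated peak area over the sum of both peaks. No-inhibitor and no-ATP controls; H89 reference on each plate.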

[2] = biological target: T1, Aurora kinase A (Homo sapiens) (UniProt O14965); assay: Inhibition of AurA at 30 uM by microfluidic mobility shift assay; method in brief: as §1
T1 sequence (whole entry): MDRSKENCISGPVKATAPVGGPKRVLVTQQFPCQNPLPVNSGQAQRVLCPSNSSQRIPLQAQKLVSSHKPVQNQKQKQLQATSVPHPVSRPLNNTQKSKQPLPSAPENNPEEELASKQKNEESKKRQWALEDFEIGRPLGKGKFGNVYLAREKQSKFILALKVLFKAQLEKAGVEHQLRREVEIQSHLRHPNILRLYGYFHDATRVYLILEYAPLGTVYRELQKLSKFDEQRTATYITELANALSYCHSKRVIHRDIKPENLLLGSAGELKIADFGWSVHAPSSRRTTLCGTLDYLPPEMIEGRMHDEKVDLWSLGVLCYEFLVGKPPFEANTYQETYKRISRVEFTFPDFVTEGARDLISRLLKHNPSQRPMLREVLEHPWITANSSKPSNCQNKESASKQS

[3] = biological target: Ribosomal protein S6 kinase alpha-1 (Homo sapiens) (UniProt Q15418); assay: Inhibition of RSK1 at 30 uM by microfluidic mobility shift assay; method in brief: as §1
[4] = biological target: T2, MAP kinase-activated protein kinase 5 (Homo sapiens) (UniProt Q8IW41); assay: Inhibition of PRAK1 at 30 uM by microfluidic mobility shift assay; method in brief: as §1
T2 sequence (whole entry): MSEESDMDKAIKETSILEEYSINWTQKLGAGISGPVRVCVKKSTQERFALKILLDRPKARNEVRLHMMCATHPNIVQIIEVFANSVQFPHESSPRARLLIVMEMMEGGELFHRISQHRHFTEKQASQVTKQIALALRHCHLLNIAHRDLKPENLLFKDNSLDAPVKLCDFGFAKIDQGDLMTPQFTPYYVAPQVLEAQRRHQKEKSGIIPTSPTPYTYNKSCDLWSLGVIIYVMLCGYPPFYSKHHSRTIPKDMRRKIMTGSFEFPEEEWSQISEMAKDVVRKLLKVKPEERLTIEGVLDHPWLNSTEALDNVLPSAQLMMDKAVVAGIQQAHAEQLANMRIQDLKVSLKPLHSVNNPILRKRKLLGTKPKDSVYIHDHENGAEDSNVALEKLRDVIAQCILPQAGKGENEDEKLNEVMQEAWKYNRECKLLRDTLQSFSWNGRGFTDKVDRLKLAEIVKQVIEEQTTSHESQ

[5] = biological target: Mitogen-activated protein kinase 3 (Homo sapiens) (UniProt P27361); assay: Inhibition of ERK1 at 30 uM by microfluidic mobility shift assay; method in brief: as §1
[6] = biological target: T3, Serine/threonine-protein kinase D2 (Homo sapiens) (UniProt Q9BZL6); assay: Inhibition of PKD2 at 30 uM by microfluidic mobility shift assay; method in brief: as §1
T3 sequence (whole entry): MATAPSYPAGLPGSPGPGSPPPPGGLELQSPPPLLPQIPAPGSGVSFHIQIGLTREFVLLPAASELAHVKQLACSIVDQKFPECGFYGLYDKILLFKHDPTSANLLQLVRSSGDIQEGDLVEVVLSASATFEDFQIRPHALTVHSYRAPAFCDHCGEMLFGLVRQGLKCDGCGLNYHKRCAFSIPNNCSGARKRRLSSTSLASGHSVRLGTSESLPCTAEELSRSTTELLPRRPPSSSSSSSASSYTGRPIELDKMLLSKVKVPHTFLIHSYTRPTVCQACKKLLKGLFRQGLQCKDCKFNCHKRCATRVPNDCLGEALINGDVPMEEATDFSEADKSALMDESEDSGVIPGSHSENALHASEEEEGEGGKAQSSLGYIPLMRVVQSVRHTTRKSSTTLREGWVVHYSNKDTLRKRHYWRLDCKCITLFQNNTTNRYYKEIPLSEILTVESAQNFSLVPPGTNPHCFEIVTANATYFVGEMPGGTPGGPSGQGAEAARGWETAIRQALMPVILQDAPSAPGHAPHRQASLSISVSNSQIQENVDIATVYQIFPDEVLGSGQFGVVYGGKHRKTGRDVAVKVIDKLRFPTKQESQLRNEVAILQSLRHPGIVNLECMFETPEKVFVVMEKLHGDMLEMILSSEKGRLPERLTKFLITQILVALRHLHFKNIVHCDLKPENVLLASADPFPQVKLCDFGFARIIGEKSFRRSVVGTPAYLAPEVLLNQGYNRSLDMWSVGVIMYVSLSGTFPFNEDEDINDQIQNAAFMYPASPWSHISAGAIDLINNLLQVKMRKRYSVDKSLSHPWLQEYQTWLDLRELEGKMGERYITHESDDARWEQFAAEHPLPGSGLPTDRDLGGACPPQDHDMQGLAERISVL

[7] = biological target: T4, Serine/threonine-protein kinase Chk1 (Homo sapiens) (UniProt O14757); assay: Inhibition of CHK1 at 30 uM by microfluidic mobility shift assay; method in brief: as §1
T4 sequence (whole entry): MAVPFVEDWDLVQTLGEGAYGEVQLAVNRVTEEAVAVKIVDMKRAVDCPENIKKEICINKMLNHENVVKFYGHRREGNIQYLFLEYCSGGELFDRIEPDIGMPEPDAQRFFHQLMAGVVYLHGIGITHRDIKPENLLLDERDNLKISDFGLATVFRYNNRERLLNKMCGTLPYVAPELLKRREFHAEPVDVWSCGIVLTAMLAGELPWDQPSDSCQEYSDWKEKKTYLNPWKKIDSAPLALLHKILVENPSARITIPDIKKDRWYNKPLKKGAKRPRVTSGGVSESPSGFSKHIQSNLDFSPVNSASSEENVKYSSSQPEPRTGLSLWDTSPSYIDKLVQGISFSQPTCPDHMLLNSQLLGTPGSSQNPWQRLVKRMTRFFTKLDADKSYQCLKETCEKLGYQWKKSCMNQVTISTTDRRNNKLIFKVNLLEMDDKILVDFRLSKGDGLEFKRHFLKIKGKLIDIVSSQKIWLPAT

[8] = biological target: Tyrosine-protein kinase ABL1 (Homo sapiens, UniProt P00519); assay: Inhibition of ABL at 30 uM by microfluidic mobility shift assay; method in brief: as §1
[9] = biological target: Tyrosine-protein kinase Fyn (Homo sapiens, UniProt P06241); assay: Inhibition of FYN at 30 uM by microfluidic mobility shift assay; method in brief: as §1
[10] = biological target: Tyrosine-protein kinase Lyn (Homo sapiens, UniProt P07948); assay: Inhibition of LYN at 30 uM by microfluidic mobility shift assay; method in brief: as §1
Sequence of Tyrosine-protein kinase Lyn (P07948 2-512 limits assumed): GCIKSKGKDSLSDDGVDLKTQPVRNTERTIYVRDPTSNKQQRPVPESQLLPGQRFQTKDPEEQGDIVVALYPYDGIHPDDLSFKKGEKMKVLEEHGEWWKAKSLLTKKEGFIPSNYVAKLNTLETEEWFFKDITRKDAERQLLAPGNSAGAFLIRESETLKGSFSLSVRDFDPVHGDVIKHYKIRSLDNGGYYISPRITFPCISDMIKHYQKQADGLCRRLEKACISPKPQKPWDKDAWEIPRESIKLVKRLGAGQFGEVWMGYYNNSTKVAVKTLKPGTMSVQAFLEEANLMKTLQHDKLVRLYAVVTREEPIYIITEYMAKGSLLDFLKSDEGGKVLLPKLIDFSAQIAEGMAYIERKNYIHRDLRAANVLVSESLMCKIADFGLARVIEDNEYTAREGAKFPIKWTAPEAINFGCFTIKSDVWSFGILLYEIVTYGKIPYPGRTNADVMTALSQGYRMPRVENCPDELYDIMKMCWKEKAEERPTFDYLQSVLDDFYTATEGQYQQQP

[11] = biological target: Serine/threonine-protein kinase Chk2 (Homo sapiens, UniProt O96017); assay: Inhibition of CHK2 at 30 uM by microfluidic mobility shift assay; method in brief: as §1
Sequence of Serine/threonine-protein kinase Chk2 (O96017 whole entry): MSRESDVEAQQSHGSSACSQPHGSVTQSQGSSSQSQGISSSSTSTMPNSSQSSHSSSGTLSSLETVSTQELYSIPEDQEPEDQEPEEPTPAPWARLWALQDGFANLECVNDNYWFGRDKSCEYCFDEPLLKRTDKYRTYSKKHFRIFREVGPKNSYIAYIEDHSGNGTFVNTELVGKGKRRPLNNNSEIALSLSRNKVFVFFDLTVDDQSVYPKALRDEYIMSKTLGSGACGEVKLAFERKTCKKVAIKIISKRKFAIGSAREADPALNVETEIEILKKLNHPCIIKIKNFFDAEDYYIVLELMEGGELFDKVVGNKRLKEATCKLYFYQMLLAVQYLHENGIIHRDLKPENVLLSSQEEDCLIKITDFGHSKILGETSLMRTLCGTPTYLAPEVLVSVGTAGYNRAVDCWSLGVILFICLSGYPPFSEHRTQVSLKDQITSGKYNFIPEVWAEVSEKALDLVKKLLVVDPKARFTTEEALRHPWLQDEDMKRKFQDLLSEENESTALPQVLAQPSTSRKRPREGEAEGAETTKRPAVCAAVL

[12] = biological target: Tyrosine-protein kinase Lck (Homo sapiens, UniProt P06239); assay: Inhibition of LCK at 30 uM by microfluidic mobility shift assay; method in brief: as §1
Sequence of Tyrosine-protein kinase Lck (P06239 2-509 limits assumed): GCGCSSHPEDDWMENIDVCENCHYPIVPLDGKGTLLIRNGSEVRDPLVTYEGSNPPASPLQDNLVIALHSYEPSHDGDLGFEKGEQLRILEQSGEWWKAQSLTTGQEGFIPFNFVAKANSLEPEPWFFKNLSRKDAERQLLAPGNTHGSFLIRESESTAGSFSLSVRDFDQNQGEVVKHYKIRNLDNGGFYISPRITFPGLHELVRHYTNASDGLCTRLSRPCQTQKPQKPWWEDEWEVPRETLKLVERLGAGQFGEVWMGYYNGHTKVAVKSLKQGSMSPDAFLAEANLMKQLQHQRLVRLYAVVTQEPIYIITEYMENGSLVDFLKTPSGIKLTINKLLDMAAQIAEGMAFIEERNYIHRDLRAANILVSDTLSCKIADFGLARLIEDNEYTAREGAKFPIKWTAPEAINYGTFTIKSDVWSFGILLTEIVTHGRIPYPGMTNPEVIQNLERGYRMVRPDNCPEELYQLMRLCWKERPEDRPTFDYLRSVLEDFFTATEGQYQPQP

[13] = biological target: Proto-oncogene tyrosine-protein kinase Src (Homo sapiens, UniProt P12931); assay: Inhibition of SRC at 30 uM by microfluidic mobility shift assay; method in brief: as §1
[14] = biological target: Glycogen synthase kinase-3 beta (Homo sapiens) (UniProt P49841); assay: Inhibition of GSK3B at 30 uM by microfluidic mobility shift assay; method in brief: as §1
[15] = biological target: Mitogen-activated protein kinase 1 (Homo sapiens) (UniProt P28482); assay: Inhibition of ERK2 at 30 uM by microfluidic mobility shift assay; method in brief: as §1
Sequence of Mitogen-activated protein kinase 1 (Homo sapiens) (P28482 whole entry): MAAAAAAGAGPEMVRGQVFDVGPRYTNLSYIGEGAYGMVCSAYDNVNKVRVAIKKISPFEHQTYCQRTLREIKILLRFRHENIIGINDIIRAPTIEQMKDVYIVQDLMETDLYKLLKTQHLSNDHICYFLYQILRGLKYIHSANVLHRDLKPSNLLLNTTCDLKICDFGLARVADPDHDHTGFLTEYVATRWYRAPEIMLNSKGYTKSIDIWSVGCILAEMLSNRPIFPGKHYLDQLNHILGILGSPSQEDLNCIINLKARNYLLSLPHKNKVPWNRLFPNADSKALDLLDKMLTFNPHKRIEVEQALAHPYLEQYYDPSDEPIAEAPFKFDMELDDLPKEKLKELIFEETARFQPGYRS

[16] = Inhibition of PKA at 30 uM by microfluidic mobility shift assay; method in brief: as §1
[17] = biological target: RAC-beta serine/threonine-protein kinase (Homo sapiens) (UniProt P31751); assay: Inhibition of AKT2 at 30 uM by microfluidic mobility shift assay; method in brief: as §1
[18] = biological target: Insulin receptor (Homo sapiens) (UniProt P06213); assay: Inhibition of INSR at 30 uM by microfluidic mobility shift assay; method in brief: as §1
Sequence of Insulin receptor (Homo sapiens) (P06213 28-758 limits assumed): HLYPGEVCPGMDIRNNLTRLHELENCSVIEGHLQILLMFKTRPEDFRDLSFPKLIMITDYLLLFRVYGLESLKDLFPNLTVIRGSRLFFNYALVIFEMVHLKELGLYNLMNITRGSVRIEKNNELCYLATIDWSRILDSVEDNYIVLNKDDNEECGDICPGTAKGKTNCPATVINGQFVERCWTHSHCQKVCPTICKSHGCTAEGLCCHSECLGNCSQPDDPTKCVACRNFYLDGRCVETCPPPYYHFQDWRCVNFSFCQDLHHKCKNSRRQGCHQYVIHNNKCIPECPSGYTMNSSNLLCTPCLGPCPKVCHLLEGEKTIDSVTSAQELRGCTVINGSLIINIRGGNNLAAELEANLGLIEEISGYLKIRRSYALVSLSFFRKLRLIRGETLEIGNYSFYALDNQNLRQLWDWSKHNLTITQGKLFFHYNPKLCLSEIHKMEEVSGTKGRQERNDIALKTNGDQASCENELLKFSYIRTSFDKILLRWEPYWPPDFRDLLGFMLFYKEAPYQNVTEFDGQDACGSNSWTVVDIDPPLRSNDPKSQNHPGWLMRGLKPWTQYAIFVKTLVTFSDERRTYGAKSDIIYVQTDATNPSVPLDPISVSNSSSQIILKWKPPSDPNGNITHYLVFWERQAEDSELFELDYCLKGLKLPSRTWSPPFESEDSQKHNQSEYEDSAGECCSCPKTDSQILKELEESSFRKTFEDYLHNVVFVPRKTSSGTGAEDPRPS
Sequence of Insulin receptor (Homo sapiens) (P06213 763-1382 limits assumed): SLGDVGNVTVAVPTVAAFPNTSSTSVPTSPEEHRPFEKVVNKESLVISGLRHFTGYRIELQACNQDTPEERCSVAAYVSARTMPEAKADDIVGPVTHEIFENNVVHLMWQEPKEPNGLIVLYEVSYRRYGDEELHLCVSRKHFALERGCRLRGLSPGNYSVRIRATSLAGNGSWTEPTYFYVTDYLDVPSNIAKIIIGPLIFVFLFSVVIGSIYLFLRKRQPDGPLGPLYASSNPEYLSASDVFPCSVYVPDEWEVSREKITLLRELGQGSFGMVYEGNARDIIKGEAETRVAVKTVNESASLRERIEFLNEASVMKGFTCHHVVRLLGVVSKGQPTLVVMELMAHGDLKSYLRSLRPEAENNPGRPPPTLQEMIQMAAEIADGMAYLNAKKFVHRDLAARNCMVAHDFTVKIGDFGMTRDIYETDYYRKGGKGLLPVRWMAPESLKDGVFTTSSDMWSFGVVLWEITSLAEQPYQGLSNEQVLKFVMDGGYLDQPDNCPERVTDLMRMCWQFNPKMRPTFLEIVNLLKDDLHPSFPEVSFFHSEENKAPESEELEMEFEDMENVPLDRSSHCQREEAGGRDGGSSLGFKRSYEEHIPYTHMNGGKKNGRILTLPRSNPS

[19] = biological target: Mitogen-activated protein kinase 14 (Homo sapiens, UniProt Q16539); assay: Inhibition of p38alpha at 30 uM by microfluidic mobility shift assay; method in brief: as §1
[20] = biological target: RAC-alpha serine/threonine-protein kinase (Homo sapiens) (UniProt P31749); assay: Inhibition of AKT1 at 30 uM by microfluidic mobility shift assay; method in brief: as §1
Sequence of RAC-alpha serine/threonine-protein kinase (Homo sapiens) (P31749 whole entry): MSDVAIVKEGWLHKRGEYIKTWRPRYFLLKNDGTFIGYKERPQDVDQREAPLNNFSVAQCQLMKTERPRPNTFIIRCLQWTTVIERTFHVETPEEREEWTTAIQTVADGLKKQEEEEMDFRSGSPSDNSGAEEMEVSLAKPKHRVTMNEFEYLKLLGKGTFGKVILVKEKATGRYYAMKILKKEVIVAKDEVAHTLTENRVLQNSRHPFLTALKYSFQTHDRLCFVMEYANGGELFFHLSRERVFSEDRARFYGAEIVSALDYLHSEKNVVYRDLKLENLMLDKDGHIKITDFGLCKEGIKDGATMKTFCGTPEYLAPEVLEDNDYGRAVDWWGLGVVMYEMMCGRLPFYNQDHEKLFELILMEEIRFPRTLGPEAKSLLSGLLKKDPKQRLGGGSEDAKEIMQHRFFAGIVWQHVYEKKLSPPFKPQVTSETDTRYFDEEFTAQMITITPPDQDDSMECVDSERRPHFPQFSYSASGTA

[21] = biological target: Ribosomal protein S6 kinase alpha-5 (Homo sapiens) (UniProt O75582); assay: Inhibition of MSK1 at 30 uM by microfluidic mobility shift assay; method in brief: as §1
Sequence of Ribosomal protein S6 kinase alpha-5 (Homo sapiens) (O75582 whole entry, looked up): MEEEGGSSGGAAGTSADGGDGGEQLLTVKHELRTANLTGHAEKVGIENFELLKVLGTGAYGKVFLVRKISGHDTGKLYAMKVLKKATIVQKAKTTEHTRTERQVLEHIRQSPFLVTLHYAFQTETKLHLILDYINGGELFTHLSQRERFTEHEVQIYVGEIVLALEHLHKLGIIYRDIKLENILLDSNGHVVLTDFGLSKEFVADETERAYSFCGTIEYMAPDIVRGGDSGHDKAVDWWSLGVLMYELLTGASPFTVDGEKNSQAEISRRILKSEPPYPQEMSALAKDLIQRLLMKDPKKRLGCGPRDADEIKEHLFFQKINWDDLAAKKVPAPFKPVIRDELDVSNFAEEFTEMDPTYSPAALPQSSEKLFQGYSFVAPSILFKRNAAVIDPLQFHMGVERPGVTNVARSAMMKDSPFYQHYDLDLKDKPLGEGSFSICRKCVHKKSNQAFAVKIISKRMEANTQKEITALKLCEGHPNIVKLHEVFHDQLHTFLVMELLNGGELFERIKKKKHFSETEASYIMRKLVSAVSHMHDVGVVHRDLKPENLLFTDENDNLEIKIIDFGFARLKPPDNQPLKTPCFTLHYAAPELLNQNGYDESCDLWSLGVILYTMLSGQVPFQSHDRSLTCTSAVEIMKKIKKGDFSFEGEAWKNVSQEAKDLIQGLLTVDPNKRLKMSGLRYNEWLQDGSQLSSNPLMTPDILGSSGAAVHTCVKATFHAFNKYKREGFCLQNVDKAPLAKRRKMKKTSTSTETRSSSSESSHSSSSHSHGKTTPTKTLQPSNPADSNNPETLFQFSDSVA

Sequence of MAP kinase-activated protein kinase 2 (P49137 whole entry, looked up): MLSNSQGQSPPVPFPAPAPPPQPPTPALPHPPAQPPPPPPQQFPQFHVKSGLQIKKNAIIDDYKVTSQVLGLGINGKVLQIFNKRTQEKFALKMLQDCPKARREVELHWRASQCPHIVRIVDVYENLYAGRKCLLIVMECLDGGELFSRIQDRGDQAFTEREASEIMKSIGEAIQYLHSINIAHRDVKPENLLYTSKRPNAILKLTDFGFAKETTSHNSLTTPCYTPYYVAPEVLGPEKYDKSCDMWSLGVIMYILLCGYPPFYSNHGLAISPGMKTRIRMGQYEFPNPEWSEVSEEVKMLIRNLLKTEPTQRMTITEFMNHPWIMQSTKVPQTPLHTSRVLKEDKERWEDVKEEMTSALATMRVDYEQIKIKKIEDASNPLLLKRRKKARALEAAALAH

Row | SMILES | inhibition [1] [%] | inhibition [2] [%] | inhibition [3] [%] | inhibition [4] [%] | inhibition [5] [%] | inhibition [7] [%] | inhibition [8] [%] | inhibition [9] [%] | inhibition [10] [%] | inhibition [11] [%] | inhibition [12] [%] | inhibition [13] [%] | inhibition [14] [%] | inhibition [15] [%] | inhibition [16] [%] | inhibition [17] [%] | inhibition [18] [%] | inhibition [19] [%] | inhibition [20] [%] | inhibition [21] [%] | further results
1 | Cc1cc2nn(-c3ccccc3)c(N)c2c(N2CCCCC2)n1 | 7 | 10 | 4 | 10 | 4 | -1 | 7 | 7 | 8 | 4 | 12 | 7 | 7 | 6 | 2 | -7 | -2 | 10 | 1 | 10 | inhibition [6]: 5%
2 | Cc1cc2c(c(N)nn2C)c(N2CCCCC2)n1 | 7 | 41 | 23 | 17 | 13 | – | 19 | 8 | 11 | 4 | 6 | 4 | 8 | 1 | 6 | 0 | -2 | 4 | 6 | 7 | inhibition [6]: 16%
3 | O=S(=O)(NCCNC/C=C/c1ccc(Br)cc1)c1cccc2cnccc12 | 41 | 71 | – | 37 | – | – | 8 | – | – | – | – | 18 | 10 | – | 100 | – | 3 | 5 | – | – | –
4 | Cc1cc2[nH]nc(N)c2cn1 | 7 | 31 | 11 | 13 | 8 | – | 11 | 3 | 8 | 7 | 6 | 6 | 9 | 4 | 19 | -3 | 5 | 2 | -1 | 13 | inhibition [6]: 25%
5 | Cc1cc2[nH]ncc2c(=O)[nH]1 | 11 | 13 | -3 | 1 | 4 | 2 | 4 | 4 | 5 | 12 | 11 | 5 | 13 | 0 | 8 | 1 | 2 | -5 | 2 | 2 | –
6 | Nc1c2cnc(-c3ccccc3)cc2nn1-c1ccccc1 | 1 | 3 | -3 | 2 | 5 | 6 | 19 | 13 | 29 | 7 | 13 | 9 | 4 | 1 | 4 | 3 | 3 | 55 | -1 | -2 | –
7 | Cc1cc2[nH]nc(N)c2c(N2CCOCC2)n1 | 1 | 72 | 30 | 5 | 15 | 13 | 24 | 43 | 51 | 23 | 44 | 45 | 73 | 7 | 71 | 7 | 0 | -3 | 17 | 74 | –
